The format of data set [1] is in vivo, human. The note with it: PO BID, with cetuximab 250 mg/m^2 weekly following a 400 mg/m^2 load.
A short description of data set [2]: Selumetinib plasma pharmacokinetics. The settings on record: for Log (Cmax (ng/mL) – dose normalized) / Log(AUC 0-∞ (ng/mL × hr) – dose normalized): mean ± SD; for half-life: T ½. It is filed as in vivo, human. The gist of the method:
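Patients with refractory solid tumours or KRAS-mutant CRC took oral MEK inhibitor capsules fasting, with the morning dose ≥1 h before the anti-EGFR antibody (400 mg/m2 IV load, then 250 mg/m2 weekly; 28-day cycles). EDTA plasma was drawn at baseline and 0.5–12 h post-dose on C1D1, and assayed by validated LC-MS/MS (LOD 3.91 ng/ml). Analysis was noncompartmental. Dose levels 1–2 were pooled.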

For data set [3] the following is noted: solid formulation, orally twice daily; cited from earlier work.
The subject of data set [4] is ERK phosphorylation. The note with it: peripheral blood mononuclear cells and tumor biopsies; cited from earlier work.
Where [5] appears, read: day 1 of cycle 1, dose level 1 (selumetinib 50mg), N=6, mean ± SD.
Where [6] appears, read: day 1 of cycle 1, dose level 1 and 2 combined (N=10).
Where [7] appears, read: day 1 of cycle 1, dose level 2 (selumetinib 50mg), N=4, mean ± SD.
[8] abbreviates: day 1 of cycle 1, dose level 3 incl. expansion cohort (N=22).
Setting [9] is: human, plasma, oral, 50 mg, day 1 of cycle 1, dose level 1 (selumetinib 50mg), N=6, mean ± SD.
Setting [10] is: human, plasma, oral, 50 mg, day 1 of cycle 1, dose level 2 (selumetinib 50mg), N=4, mean ± SD.

Data on one compound can be found in paper PMC4788533 (Investigational new drugs, 2015).

Regarding `Cn1cnc2c(F)c(Nc3ccc(Br)cc3Cl)c(C(=O)NOCCO)cc21` [selumetinib], in data set [1], the “maximum tolerated dose of the combination, selumetinib part” value came out at 75 mg. Further, the figures for the Cl/F in data set [2] (setting [5]) and in data set [2] (setting [7]) were 23.9 ± 5.48 L/h and 21.0 ± 2.53 L/h, respectively. Besides, the V/F in data set [2] (setting [5]) is given as 76.9 ± 18.1 L; in data set [2] (setting [7]) it was 70.4 ± 19.7 L. In addition, the entries for the “Log (Cmax (ng/mL) – dose normalized)” value in data set [2] (setting [6]) and in data set [2] (setting [8]) were 3.19 ± 0.23 and 3.00 ± 0.43, respectively. Also, the “Log(AUC 0-∞ (ng/mL × hr) – dose normalized)” value was found to be 4.23 ± 0.17 in data set [2] (setting [6]) and 4.24 ± 0.54 in data set [2] (setting [8]). In addition, the Cmax in data set [2] (day 1 of cycle 1, dose level 2 (selumetinib 50mg), N=4, geometric mean (CV)) was 1143 (CV 0.28) ng/mL; in data set [2] (human, plasma, oral, 50 mg, Cmax, day 1 of cycle 1, dose level 1 (selumetinib 50mg), N=6, geometric mean (CV)), 1320 ng/mL. Moreover, in data set [2] (human, plasma, oral), the AUC (commonly the area under the concentration-time curve, a measure of exposure) was in the range of 3210 to 5200 ng·h/mL. Further, the AUC(0-inf) – broadly, total exposure, with the tail of the curve extrapolated – is 3210 ng·h/mL in data set [2] (human, plasma, oral, 50 mg, day 1 of cycle 1, dose level 1 (selumetinib 50mg), N=6, geometric mean (CV)); 3450 ng·h/mL in data set [2] (human, plasma, oral, 50 mg, day 1 of cycle 1, dose level 1 and 2 combined (50mg dose, N=10), geometric mean (CV)); 3610 ng·h/mL in data set [2] (human, plasma, oral, 50 mg, day 1 of cycle 1, dose level 2 (selumetinib 50mg), N=4, geometric mean (CV)). The results for the half-life in data set [2] (setting [9]) and in data set [2] (setting [10]) were 2.28 ± 0.55 h and 2.31 ± 0.55 h, respectively. Further, the results for the Tmax in data set [2] (setting [9]) and in data set [2] (setting [10]) were 1.13 ± 0.25 h and 1.92 ± 1.28 h, respectively. Moreover, the “maximum tolerated dose (MTD) of selumetinib, single agent” value in data set [3] was 75 mg. Besides, the “ERK phosphorylation following selumetinib treatment” value in data set [4] is given as “Inhibition of ERK phosphorylation was observed”.
